Test results taken from ChEMBL document CHEMBL4406919, “Structure-Based Design of Selective, Covalent G Protein-Coupled Receptor Kinase 5 Inhibitors” (ACS Med Chem Lett, 2019).

Assays:
[1] = target: T1, Beta-adrenergic receptor kinase 1 (Bos taurus, UniProt P21146); assay: Inhibition of bovine GRK2 using tubulin as substrate measured after 4 hrs by [gamma-32P]-ATP assay
T1 sequence (P21146 whole entry): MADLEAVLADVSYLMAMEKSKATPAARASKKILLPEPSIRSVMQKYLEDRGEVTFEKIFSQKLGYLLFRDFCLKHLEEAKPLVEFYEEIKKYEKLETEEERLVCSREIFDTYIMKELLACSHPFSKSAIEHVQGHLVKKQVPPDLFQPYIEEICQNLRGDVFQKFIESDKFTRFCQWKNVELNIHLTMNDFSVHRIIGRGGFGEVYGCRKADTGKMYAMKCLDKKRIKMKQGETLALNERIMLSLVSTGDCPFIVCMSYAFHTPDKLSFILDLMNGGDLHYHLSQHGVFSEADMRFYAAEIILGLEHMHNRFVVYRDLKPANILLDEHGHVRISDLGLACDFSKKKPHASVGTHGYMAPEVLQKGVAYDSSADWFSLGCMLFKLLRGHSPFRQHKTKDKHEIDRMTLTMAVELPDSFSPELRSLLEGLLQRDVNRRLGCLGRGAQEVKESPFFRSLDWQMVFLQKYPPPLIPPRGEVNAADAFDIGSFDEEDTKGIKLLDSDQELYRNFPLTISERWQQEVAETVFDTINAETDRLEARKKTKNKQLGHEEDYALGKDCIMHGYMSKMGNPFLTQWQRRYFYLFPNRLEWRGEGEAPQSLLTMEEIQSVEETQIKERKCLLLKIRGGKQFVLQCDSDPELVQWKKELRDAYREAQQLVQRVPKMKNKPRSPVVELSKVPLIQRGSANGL
Outline: (§1)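 Radiometric kinase assay using tubulin as phosphoacceptor and [γ-32P]ATP. Inhibitor was preincubated with the kinase for the stated time (here 4 h) before the reaction. IC50 came from dose–response curves. Most runs were three independent experiments in duplicate; some GRK5/GRK6 4 h runs were done twice in duplicate.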

[2] = Inhibition of bovine GRK6 using tubulin as substrate measured after 4 hrs by [gamma-32P]-ATP assay; parameters: species or system Bos taurus; outline: as §1
[3] = target: T2, G protein-coupled receptor kinase 5 (Homo sapiens, UniProt P34947); assay: Inhibition of human GRK5 using tubulin as substrate measured after 4 hrs by [gamma-32P]-ATP assay
[4] = target: G protein-coupled receptor kinase 5 (Bos taurus, UniProt P43249, C474S); assay: Inhibition of bovine GRK5 C474S mutant using tubulin as substrate measured after 4 hrs by [gamma-32P]-ATP assay
[5] = Selectivity index, ratio of IC50 for bovine GRK2 to IC50 for human GRK5
Outline: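 Selectivity is the GRK2 IC50 divided by the GRK5 IC50. Both values come from the tubulin/[γ-32P]ATP radiometric assay. The GRK5 value used is from the longest inhibitor preincubation tested.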

Rhodopsin kinase GRK1 [6] = target: T3, Rhodopsin kinase GRK1 (Bos taurus, UniProt P28327); assay: Inhibition of bovine GRK1 using tubulin as substrate measured after 4 hrs by [gamma-32P]-ATP assay; outline: as §1
T3 sequence (P28327 whole entry): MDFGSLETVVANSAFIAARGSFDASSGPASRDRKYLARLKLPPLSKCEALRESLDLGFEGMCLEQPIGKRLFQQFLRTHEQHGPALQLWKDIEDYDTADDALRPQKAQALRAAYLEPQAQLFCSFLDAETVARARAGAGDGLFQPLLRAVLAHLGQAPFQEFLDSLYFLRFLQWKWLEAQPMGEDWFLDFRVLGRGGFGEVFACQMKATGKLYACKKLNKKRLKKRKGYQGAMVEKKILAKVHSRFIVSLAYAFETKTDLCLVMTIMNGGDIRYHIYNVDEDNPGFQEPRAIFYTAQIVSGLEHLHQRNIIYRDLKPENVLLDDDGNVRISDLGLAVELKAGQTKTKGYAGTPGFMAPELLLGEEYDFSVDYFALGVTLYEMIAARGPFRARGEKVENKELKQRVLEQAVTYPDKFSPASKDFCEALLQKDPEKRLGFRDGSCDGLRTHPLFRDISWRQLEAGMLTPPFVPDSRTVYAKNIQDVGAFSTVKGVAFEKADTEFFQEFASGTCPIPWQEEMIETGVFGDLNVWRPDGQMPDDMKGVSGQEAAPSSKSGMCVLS

Rhodopsin kinase GRK1 [7] = target: T3, Rhodopsin kinase GRK1; assay: Displacement of BODIPY TR-ADP from bovine GRK1 (1 to 535 residues) preincubated for 10 mins followed by compound addition and measured after 10 to 15 mins by fluorescence polarization displacement assay
[8] = target: T2, G protein-coupled receptor kinase 5; assay: Displacement of BODIPY TR-ADP from GRK5 (unknown origin) preincubated for 10 mins followed by compound addition and measured after 10 to 15 mins by fluorescence polarization displacement assay

T2 sequence (P34947 whole entry): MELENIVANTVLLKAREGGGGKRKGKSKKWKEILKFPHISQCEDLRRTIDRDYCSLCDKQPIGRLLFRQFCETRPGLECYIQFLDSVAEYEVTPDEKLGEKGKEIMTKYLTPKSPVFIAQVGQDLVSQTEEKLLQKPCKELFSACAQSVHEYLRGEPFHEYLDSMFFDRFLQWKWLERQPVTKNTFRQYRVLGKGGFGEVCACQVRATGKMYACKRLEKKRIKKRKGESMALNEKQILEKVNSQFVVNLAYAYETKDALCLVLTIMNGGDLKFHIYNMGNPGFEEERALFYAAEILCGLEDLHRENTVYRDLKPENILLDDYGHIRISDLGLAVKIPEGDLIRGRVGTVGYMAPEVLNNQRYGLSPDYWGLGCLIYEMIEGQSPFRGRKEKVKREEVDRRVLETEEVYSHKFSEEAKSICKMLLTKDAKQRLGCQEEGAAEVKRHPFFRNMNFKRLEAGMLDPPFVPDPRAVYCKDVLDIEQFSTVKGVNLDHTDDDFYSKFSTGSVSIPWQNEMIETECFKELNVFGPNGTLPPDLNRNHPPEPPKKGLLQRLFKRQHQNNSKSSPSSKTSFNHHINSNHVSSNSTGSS
Sequence of G protein-coupled receptor kinase 5 (Bos taurus, UniProt P43249, C474S) (P43249 whole entry C474S): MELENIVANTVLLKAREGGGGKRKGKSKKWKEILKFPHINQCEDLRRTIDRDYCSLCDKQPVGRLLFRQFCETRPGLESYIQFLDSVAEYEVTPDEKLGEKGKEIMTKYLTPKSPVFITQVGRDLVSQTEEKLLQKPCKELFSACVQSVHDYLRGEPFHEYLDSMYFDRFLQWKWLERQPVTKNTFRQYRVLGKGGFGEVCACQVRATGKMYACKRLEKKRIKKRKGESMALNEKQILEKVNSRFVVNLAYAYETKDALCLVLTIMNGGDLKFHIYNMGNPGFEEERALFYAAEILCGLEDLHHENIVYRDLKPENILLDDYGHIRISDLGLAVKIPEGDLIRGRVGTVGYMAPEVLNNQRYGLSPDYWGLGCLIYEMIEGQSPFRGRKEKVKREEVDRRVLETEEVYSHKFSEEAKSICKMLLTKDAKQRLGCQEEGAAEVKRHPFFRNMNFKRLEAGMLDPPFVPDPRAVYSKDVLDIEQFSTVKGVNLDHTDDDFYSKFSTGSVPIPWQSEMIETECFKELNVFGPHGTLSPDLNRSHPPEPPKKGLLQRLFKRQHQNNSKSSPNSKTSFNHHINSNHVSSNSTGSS

Row | Compound | IC50 [1] | IC50 [2] | further results
1 | CNC(=O)c1ccccc1Nc1nc(Nc2cc(CNC(=O)/C=C/CN(C)C)ccc2OC)nc2[nH]ccc12 | 2.1 µM | 2.6 µM | IC50 [3]: 4.8 µM; Ratio IC50 [5]: 0.4
2 | COc1cc(NC(=O)/C=C/CN(C)C)ccc1Nc1nc(Nc2ccccc2C(N)=O)c2cc[nH]c2n1 | 0.68 µM | – | IC50 (Rhodopsin kinase GRK1 [6]): 0.76 µM
3 | C=CS(=O)(=O)NCc1ccc(OC)c(Nc2nc(Nc3ccccc3C(=O)NC)c3cc[nH]c3n2)c1 | > 100 µM | 2.5 µM | IC50 [3]: 7.1 µM; Ratio IC50 [5]: > 14
4 | CCC(=O)Nc1ccc(OC)c(Nc2nc(Nc3ccccc3C(N)=O)c3cc[nH]c3n2)c1 | – | > 100 µM | –
5 | COc1cc2c(cc1Nc1nc(Nc3ccsc3C(N)=O)c3cc[nH]c3n1)N(C(=O)CN(C)C)CCC2(C)C [GSK-2163632A] | – | – | IC50 (Rhodopsin kinase GRK1 [7]): 0.13 µM; IC50 [8]: 3.2 µM
6 | COc1ccc(NC(=O)/C=C/CN(C)C)cc1Nc1nc(Nc2ccccc2C(N)=O)c2cc[nH]c2n1 | 2.7 µM | – | IC50 (Rhodopsin kinase GRK1 [6]): 2.1 µM
7 | C=CS(=O)(=O)NCc1ccc(Nc2nc(Nc3ccccc3C(=O)NC)c3cc[nH]c3n2)c(OC)c1 | > 100 µM | 7.7 µM | –
8 | C=CC(=O)Nc1ccc(Nc2nc(Nc3ccccc3C(N)=O)c3cc[nH]c3n2)c(OC)c1 | – | 0.41 µM | –
9 | CCCN1CCC(c2ccc(Nc3nc(Nc4cc(F)ccc4C(N)=O)c4cc[nH]c4n3)c(OC)c2)CC1 [GSK-1326255A] | – | – | IC50 (Rhodopsin kinase GRK1 [7]): > 100 µM; IC50 [8]: 2.5 µM
10 | CCCN1CCC(Oc2cc(Nc3nc(Nc4cccc(F)c4C(N)=O)c4cc[nH]c4n3)c(OC)cc2Cl)CC1 [GSK-1713088A] | – | – | IC50 [8]: 3.2 µM

Continued, in another order:

Row | IC50 [1] | IC50 [2] | Compound | further results
11 | > 100 µM | > 100 µM | C=CC(=O)NCc1ccc(Nc2nc(Nc3ccccc3C(=O)NC)c3cc[nH]c3n2)c(OC)c1 | –
12 | > 100 µM | > 100 µM | CCC(=O)NCc1ccc(Nc2nc(Nc3ccccc3C(=O)NC)c3cc[nH]c3n2)c(OC)c1 | IC50 [3]: > 100 µM; IC50 [4]: 100 µM
13 | 2.9 µM | > 100 µM | CCC(=O)NCc1ccc(OC)c(Nc2nc(Nc3ccccc3C(=O)NC)c3cc[nH]c3n2)c1 | IC50 [3]: > 100 µM; Ratio IC50 [5]: < 0.01
14 | > 100 µM | > 100 µM | CC#CC(=O)NCc1ccc(OC)c(Nc2nc(Nc3ccccc3C(=O)NC)c3cc[nH]c3n2)c1 | IC50 [3]: > 100 µM
15 | > 100 µM | > 100 µM | CNC(=O)c1ccccc1Nc1nc(Nc2ccc(CNC(=O)/C=C/CN(C)C)cc2OC)nc2[nH]ccc12 | –
16 | > 100 µM | > 100 µM | CC#CC(=O)NCc1ccc(Nc2nc(Nc3ccccc3C(=O)NC)c3cc[nH]c3n2)c(OC)c1 | –
17 | 3.2 µM | 18 µM | C=CC(=O)NCc1ccc(OC)c(Nc2nc(Nc3ccccc3C(=O)NC)c3cc[nH]c3n2)c1 | –
